Test results reported in ChEMBL document CHEMBL1157684, “2-Thienyl-4-furyl-6-aryl pyridine derivatives: synthesis, topoisomerase I and II inhibitory activity, cytotoxicity, and structure-activity relationship study” (Bioorg Med Chem, 2010).
Calls of active or inactive are those of the source. No cut-off for these calls is given here.

Experiments:
DU-145 = assay: Cytotoxicity against human DU145 cells after 4 days by ELISA reader assay; format: functional, cell-based; conditions: DU-145, 96 h
Method in brief: (§1)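 Cells grown per supplier, seeded at 2–4 × 10⁴ per well, left overnight in medium with 10% FBS at 37 °C under 5% CO₂, then exposed to compounds. WST (cell counting kit-8) reagent added for a further 4 h, absorbance read at 450 nm. IC50 from four-parameter logistic fit; mean ± S.D. of three experiments, each in triplicate.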

HCT-15 = assay: Cytotoxicity against human HCT15 cells after 4 days by ELISA reader assay; format: functional, cell-based; conditions: HCT-15, 96 h; method in brief: as §1
[1] = biological target: DNA topoisomerase 2-alpha (Homo sapiens) (UniProt P11388); assay: Inhibition of human DNA topoisomerase 2alpha-mediated relaxation of supercoiled pBR322 DNA at 100 uM after 30 mins by agarose gel electrophoresis
Sequence of DNA topoisomerase 2-alpha (Homo sapiens) (P11388 whole entry): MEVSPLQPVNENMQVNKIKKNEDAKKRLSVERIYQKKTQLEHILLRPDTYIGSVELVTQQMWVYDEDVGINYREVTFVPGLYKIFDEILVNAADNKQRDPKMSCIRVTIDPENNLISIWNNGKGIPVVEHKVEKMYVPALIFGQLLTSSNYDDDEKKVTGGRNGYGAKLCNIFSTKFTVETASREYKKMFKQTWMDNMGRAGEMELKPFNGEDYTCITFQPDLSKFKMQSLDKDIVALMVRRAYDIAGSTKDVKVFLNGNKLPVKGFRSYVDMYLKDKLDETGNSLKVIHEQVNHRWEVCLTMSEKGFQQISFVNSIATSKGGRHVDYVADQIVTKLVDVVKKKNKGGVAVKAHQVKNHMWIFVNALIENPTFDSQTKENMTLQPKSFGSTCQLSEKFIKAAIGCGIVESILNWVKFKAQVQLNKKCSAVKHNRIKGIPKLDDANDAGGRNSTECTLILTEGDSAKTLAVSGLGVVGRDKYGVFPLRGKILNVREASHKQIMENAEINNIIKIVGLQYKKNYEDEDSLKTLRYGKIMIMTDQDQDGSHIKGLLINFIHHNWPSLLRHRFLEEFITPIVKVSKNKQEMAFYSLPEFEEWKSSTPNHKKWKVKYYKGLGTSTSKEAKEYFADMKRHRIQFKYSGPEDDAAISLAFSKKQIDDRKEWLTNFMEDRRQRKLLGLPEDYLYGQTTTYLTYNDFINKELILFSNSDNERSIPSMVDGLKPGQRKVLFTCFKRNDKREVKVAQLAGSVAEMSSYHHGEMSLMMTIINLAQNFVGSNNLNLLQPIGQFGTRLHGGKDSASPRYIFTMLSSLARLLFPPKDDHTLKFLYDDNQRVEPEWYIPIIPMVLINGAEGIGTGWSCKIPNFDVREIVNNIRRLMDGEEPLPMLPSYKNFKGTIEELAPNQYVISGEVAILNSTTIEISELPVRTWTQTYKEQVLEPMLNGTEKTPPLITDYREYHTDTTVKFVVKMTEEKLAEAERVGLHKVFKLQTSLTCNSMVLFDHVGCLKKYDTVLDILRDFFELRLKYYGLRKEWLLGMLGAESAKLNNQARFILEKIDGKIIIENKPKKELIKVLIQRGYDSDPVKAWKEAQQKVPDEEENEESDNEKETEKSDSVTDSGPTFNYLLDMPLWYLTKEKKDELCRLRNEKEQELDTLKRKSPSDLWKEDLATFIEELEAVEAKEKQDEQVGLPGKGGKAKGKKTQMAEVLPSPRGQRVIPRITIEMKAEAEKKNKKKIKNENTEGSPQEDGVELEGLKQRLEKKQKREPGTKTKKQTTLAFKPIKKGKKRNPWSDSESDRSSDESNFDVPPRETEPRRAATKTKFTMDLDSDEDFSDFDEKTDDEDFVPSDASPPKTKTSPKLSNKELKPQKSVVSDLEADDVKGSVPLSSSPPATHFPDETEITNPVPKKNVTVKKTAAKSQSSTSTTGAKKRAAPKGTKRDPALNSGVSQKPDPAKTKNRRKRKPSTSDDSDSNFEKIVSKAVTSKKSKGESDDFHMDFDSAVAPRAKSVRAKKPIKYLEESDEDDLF
Method in brief: (§2)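 Human topo IIα (1 unit) with 200 ng supercoiled pBR322, 30 min at 30 °C in 10 mM Tris–HCl pH 7.9, 50 mM NaCl, 50 mM KCl, 5 mM MgCl2, 1 mM EDTA, 1 mM ATP plus BSA. Products run on 1% agarose in TAE at 25 V for 4 h, ethidium-stained, supercoiled DNA quantified under UV.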

[2] = biological target: T1, DNA topoisomerase 1 (Homo sapiens) (UniProt P11387); assay: Inhibition of human recombinant DNA topoisomerase 1-mediated relaxation of supercoiled pBR322 DNA at 20 uM after 30 mins by agarose gel electrophoresis
T1 sequence (whole entry): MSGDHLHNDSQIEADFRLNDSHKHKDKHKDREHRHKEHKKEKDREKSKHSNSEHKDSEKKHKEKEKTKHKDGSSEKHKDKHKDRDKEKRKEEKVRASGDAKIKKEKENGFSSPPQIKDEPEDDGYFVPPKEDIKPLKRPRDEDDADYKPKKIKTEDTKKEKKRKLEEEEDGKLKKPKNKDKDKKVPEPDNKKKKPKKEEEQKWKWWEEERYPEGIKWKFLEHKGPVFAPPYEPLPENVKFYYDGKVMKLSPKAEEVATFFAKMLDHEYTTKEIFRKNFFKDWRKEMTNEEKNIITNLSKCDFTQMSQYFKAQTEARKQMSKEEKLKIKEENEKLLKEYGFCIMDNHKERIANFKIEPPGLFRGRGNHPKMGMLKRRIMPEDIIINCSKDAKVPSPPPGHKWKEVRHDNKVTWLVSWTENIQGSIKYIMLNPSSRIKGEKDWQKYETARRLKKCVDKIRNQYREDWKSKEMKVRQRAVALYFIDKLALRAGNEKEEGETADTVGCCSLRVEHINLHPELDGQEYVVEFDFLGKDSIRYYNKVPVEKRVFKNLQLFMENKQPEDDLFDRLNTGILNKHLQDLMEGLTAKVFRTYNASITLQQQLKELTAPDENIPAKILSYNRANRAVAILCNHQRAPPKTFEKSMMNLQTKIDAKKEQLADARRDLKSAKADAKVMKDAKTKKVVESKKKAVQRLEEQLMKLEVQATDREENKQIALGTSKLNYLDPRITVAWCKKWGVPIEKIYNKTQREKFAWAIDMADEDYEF
Method in brief: (§3)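 Recombinant human topo I (0.4 units) with 100 ng supercoiled pBR322, 30 min at 37 °C in 10 mM Tris–HCl pH 7.9, 150 mM NaCl, 0.1% BSA, 1 mM spermidine, 5% glycerol. Compounds from 20 mM DMSO stock. Products run on 1% agarose in TAE, 15 V for 7 h, ethidium-stained, bands quantified under UV.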

MCF7 = assay: Cytotoxicity against human MCF7 cells after 4 days by ELISA reader assay; format: functional, cell-based; conditions: MCF7, 96 h; method in brief: as §1
K562 = assay: Cytotoxicity against human K562 cells after 4 days by ELISA reader assay; format: functional, cell-based; conditions: K562, 96 h; method in brief: as §1
[3] = biological target: DNA topoisomerase 2-alpha (Homo sapiens) (UniProt P11388); assay: Inhibition of human DNA topoisomerase 2alpha-mediated relaxation of supercoiled pBR322 DNA at 20 uM after 30 mins by agarose gel electrophoresis; method in brief: as §2
HeLa = assay: Cytotoxicity against human HeLa cells after 4 days by ELISA reader assay; format: functional, cell-based; conditions: 96 h; method in brief: as §1
[4] = biological target: T1, DNA topoisomerase 1 (Homo sapiens); assay: Inhibition of human recombinant DNA topoisomerase 1-mediated relaxation of supercoiled pBR322 DNA at 100 uM after 30 mins by agarose gel electrophoresis; method in brief: as §3

With `Clc1ccc(-c2cc(-c3ccoc3)cc(-c3cccnc3)n2)s1` the IC50 (DU-145) was 18.5 µM, the IC50 (HCT-15) was 0.72 µM and the inhibition [1] was 60.8%. The inhibition [2] was “inactive”, the IC50 (MCF7) was 3.48 µM and the IC50 (K562) was 18.7 µM. For the same molecule, the inhibition [3] was 40.9%, the IC50 (HeLa) was 20 µM and the inhibition [4] was 2%.
